From article PMC3472128 (Structure (London, England : 1993), 2012)
“Also recorded” adds a separate entry of the source. Blank lines part the entries; values can stand above or below the substance they belong to.

Legend:
[1] = target: YAP WW1 domain (Homo sapiens, UniProt P46937); experiment: ITC, Smad7 peptide vs YAP WW1; format: binding
[2] = system: Smurf2; experiment: NMR, Smad7 peptide binding to Smurf2; design: species or system human; conditions: triple resonance NMR; 285 K/298 K
[3] = target: T1, Smurf2 WW2-WW3 (Homo sapiens, UniProt Q9HAU4); experiment: IM-MS, complexes of Smurf2 WW2-WW3 with Smad7 peptide; format: binding; conditions: protein concentrations used in ITC (30–50 μM)
[4] = target: T2, Smurf1 WW2 (Homo sapiens, UniProt Q9HCE7); experiment: IM-MS, Smurf1 WW2 dimer population; format: binding
Summary of the method: (§1)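 Traveling-wave ion mobility–mass spectrometry was run on the recombinant Smurf WW protein mixed with the Smad7 peptide. Monomer, dimer and trimer species carrying zero to three ligands were assigned by specific ionisation mass and characteristic drift time.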

[5] = system: Smurf1 WW1-WW2 Arg243Glu; experiment: ITC, Smad7 peptide vs Smurf1 WW1-WW2 Arg243Glu; format: binding, human
[6] = system: Smurf1 WW1; experiment: ITC, Smad7 peptide vs Smurf1 WW1; format: binding, human
[7] = target: Nedd4L WW2 domain Lys378Glu (Homo sapiens, UniProt Q96PU5, K398E); experiment: ITC, Smad7 peptide vs Nedd4L WW2 Lys378Glu; format: binding
[8] = target: T2, Smurf1 WW2; experiment: ITC, Smad7 peptide vs Smurf1 WW2; format: binding
[9] = target: Nedd4L WW2 domain Lys378/Arg380 to Glu (Homo sapiens, UniProt Q96PU5, K398E/R400E); experiment: ITC, Smad7 peptide vs Nedd4L WW2 double mutant; format: binding
[10] = system: YAP WW2; experiment: ITC, Smad7 peptide vs YAP WW2; format: binding, human; conditions: 15°C, weaker than YAP WW1
[11] = system: Nedd4L WW domains; experiment: ITC, preferred Nedd4L WW domain for Smad7 peptide; format: binding, human
[12] = system: Smurf1 WW1-WW2 Gln247 and Gln249 to Glu; experiment: ITC, Smad7 peptide vs Smurf1 WW1-WW2 Gln247 and Gln249 to Glu; format: binding, human
[13] = target: Nedd4L WW2 domain Arg380Glu (Homo sapiens, UniProt Q96PU5, R400E); experiment: ITC, Smad7 peptide vs Nedd4L WW2 Arg380Glu; format: binding
[14] = target: T3, Smurf1 WW1-WW2 (Homo sapiens, UniProt Q9HCE7); experiment: ITC, Smad7 peptide vs Smurf1 WW1-WW2 pair; format: binding
T3 sequence (Q9HCE7 233-314 isoform Q9HCE7-2): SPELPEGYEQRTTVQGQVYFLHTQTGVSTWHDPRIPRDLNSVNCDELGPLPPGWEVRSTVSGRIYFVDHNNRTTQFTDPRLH
Summary of the method: (§2)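 Nano ITC was run at 5, 15 and 25 °C, in Tris and in ammonium acetate at pH 7. Kd and stoichiometry come from fits. Each run was done at least three times with two protein expression batches.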

[15] = target: T3, Smurf1 WW1-WW2; experiment: IM-MS, complexes of Smurf1 WW1-WW2 with Smad7 peptide; format: binding; conditions: protein concentrations used in ITC (30–50 μM)
[16] = target: four independent Nedd4L WW domains; experiment: ITC, Smad7 peptide vs independent Nedd4L WW domains; format: binding, human; conditions: each of the four independent WW domains, values shown in Figure 1B only
[17] = system: Nedd4L WW2-WW3 mutant constructs (bind only one PY site); experiment: ITC, Smad7 peptide vs Nedd4L WW2-WW3 mutant constructs; format: binding, human; conditions: two WW2-WW3 mutant constructs that bind only one PY site
[18] = target: T1, Smurf2 WW2-WW3; experiment: ITC, Smad7 peptide vs Smurf2 WW2-WW3 pair; format: binding
Summary of the method: as §2

[19] = system: Smurf1 WW1; experiment: IM-MS, Smurf1 WW1 dimer population; format: binding, human
Summary of the method: as §1

[20] = system: three possible Nedd4L WW-WW pairs; experiment: ITC, Smad7 peptide vs Nedd4L WW-WW pairs; format: binding, human
[21] = system: Smurf2 WW2; experiment: ITC, Smad7 peptide vs Smurf2 WW2; format: binding, human
[22] = target: Smurf2 WW3 domain R312E (Homo sapiens, UniProt Q9HAU4, R312E); experiment: ITC, Smad7 peptide vs Smurf2 WW3 R312E; format: binding
[23] = system: Smurf1 WW1-WW2 Arg243Ala; experiment: ITC, Smad7 peptide vs Smurf1 WW1-WW2 Arg243Ala; format: binding, human
[24] = system: Smurf1 WW1-WW2 Gln249Glu; experiment: ITC, Smad7 peptide vs Smurf1 WW1-WW2 Gln249Glu; format: binding, human
[25] = system: Nedd4L WW2-WW3 pair; experiment: ITC, Smad7 peptide vs Nedd4L WW2-WW3 pair; format: binding, human
[26] = system: Smurf1 WW1-WW2 pair; experiment: NMR, Smad7 peptide binding to Smurf1; design: species or system human; conditions: triple resonance NMR; 285 K/298 K
[27] = target: Smurf1 WW2 domain Arg295Glu (Homo sapiens, UniProt Q9HCE7, R321E); experiment: ITC, Smad7 peptide vs Smurf1 WW2 Arg295Glu; format: binding
[28] = target: YAP WW1-WW2 pair (Homo sapiens, UniProt P46937); experiment: ITC, YAP WW1-WW2 pair; format: binding
[29] = system: HA-YAP; experiment: Immunoprecipitation of Smad7 with HA-YAP in HEK293T cells; format: cell-based, human; conditions: full-length Smad7 wild type or variants with HA-YAP
Summary of the method: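 HEK293T cells were transfected with epitope-tagged constructs (HA-YAP with full-length Smad7 wild type or variants) and treated where indicated with TGF-β1 at 100 pM. Lysates were immunoprecipitated with anti-Flag antibody, then immunoblotted with antibodies against the tags.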

T1 sequence (Q9HAU4 250-333 limits assumed): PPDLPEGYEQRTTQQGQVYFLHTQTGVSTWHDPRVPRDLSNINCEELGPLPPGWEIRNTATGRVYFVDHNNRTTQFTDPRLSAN
Chain of YAP WW1-WW2 pair (P46937 163-266 limits assumed): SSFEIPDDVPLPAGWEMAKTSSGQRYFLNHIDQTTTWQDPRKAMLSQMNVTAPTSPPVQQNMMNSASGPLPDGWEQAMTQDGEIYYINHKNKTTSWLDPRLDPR
Chain of YAP WW1 domain (P46937 163-206): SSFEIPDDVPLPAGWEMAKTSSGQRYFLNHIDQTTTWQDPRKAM
Chain of Smurf1 WW2 domain Arg295Glu (Q9HCE7 303-340 R321E limits assumed): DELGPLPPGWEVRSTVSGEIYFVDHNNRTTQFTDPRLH
Chain of Smurf2 WW3 domain R312E (Q9HAU4 297-333 R312E limits assumed): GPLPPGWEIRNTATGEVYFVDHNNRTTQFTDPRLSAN
Chain of Nedd4L WW2 domain Lys378/Arg380 to Glu (Q96PU5 384-423 K398E/R400E): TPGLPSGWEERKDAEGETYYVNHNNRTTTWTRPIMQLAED
Chain of Nedd4L WW2 domain Lys378Glu (Q96PU5 384-423 K398E): as the sequence (Q96PU5 384-423 K398E/R400E) above, with E17R counted along it
Chain of Nedd4L WW2 domain Arg380Glu (Q96PU5 384-423 R400E): as the sequence (Q96PU5 384-423 K398E/R400E) above, with E15K counted along it

Kd [1]: 6.9 ± 0.28 µM
preferred WW domain ([1]; ITC, 15°C): YAP WW1 domain preferentially binds
WW domain used for interaction [2]: the WW3 for Smurf2
dimer population in the presence of peptide [4]: reduced
Kd [7]: 23.5 ± 1.5 µM
Kd [8]: 4.1 ± 0.6 µM
stoichiometry ([8]; ITC, independent WW2, 15 °C, Tris buffer): 1
Kd [9]: 27.3 ± 2.2 µM
Kd [13]: 15.4 ± 3.5 µM
stoichiometry ([14]; ITC, 15 °C, Tris buffer): 0.7
stoichiometry ([14]; ITC, all temperatures): < 1
Kd ([14]; affinity (KD), ITC, 15 °C, Tris buffer (Figure 1C), at least three times, two protein expression batches): 1700 ± 300 nM
affinity increase due to the WW domain pair ([14]; pair versus Smurf1 WW2 at a given temperature): about 2 fold
dissociation constants [16]: in the μM range
stoichiometry ([18]; ITC, all temperatures): < 1
Kd ([18]; affinity (KD), ITC, 15 °C): 1700 ± 300 nM
affinity increase due to the WW domain pair ([18]; pair versus Smurf2 WW3 at a given temperature): about 2 fold
dissociation constants ([20]; three possible WW-WW pairs, values shown in Figure 1B only): in the μM range
Kd [22]: 34.2 ± 1.6 µM
WW domain used for interaction [26]: using the WW2 domain
Kd [27]: 48.6 ± 6.4 µM
decrease of binding affinity ([27]; R295E versus wild type): approximately 8 fold
Kd [28]: 9.8 ± 0.9 µM
stoichiometry N ([28]; ITC, 15°C): 1
Substance: Ac-ELESPPPPYSRYPMD-NH2 [Smad7 peptide]
species detected [3]: dimers with one or with two bound ligands and trimers
reduction of affinity [5]: 10 fold
affinity [6]: very low affinity
dissociation constant relative to WW1 [10]: 9 fold
preferred WW domain [11]: preferentially uses WW2
reduction of affinity [12]: 3 fold
species detected [15]: monomeric complexes, protein dimers bound to only one ligand, dimers bound to two ligands and higher order species; also recorded: dimers with one or with two bound ligands and trimers
peptide affinity [17]: close to those of the single domains
dimer population in the presence of peptide [19]: unaffected
effect of domain pairs on affinity ([20]; in vitro, versus single domains): does not increase the affinity in vitro
affinity [21]: very low affinity
reduction of affinity [23]: 3 fold
reduction of affinity [24]: 3 fold
stoichiometry (peptide per protein) [25]: two equivalents of peptide per protein
affinity, WW1-WW2 pair versus independent WW1 ([28]; ITC): binds slightly worse than the isolated WW1

Substance: Smad7: full-length protein Smad7 (wild type), flag epitope-tagged, expressed in HEK293T
binding to HA-YAP in immunoprecipitation [29]: binding is observed
